In ChEMBL document CHEMBL3600302, “A Ligand-Based Drug Design. Discovery of 4-Trifluoromethyl-7,8-pyranocoumarin as a Selective Inhibitor of Human Cytochrome P450 1A2” (J Med Chem, 2015):

Experiments:
[1] = target: T1, Cytochrome P450 1A1 (Homo sapiens, UniProt P04798); assay: Inhibition of human microsomal CYP1A1-dependent ethoxyresorufin-O-deethylase activity at 10 nM measured over 6 mins by spectrofluorimetric analysis in absence of NADPH regenerating solution; conditions: 0.1 h, 0.01 µM
T1 sequence (P04798 whole entry): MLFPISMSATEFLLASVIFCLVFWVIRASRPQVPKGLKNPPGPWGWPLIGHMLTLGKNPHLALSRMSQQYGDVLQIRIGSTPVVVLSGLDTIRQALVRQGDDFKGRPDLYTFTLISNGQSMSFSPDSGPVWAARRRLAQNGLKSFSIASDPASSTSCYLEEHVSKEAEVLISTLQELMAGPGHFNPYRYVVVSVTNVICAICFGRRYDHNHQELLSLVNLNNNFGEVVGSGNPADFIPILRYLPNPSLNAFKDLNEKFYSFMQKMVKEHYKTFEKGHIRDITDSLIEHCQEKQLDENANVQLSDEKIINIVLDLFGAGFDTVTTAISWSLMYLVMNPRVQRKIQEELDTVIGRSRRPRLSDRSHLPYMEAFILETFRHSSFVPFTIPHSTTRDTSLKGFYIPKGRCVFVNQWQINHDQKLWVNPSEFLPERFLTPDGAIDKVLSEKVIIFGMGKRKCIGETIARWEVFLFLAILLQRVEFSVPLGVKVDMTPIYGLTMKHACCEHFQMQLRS
Procedure, shortened: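 Microsomal P450 in 0.1 M potassium phosphate pH 7.6 with MgCl2 and 10 nM inhibitor in DMSO, 2 mL final. Preincubated 5 min at 37 °C either with NADPH-regenerating solution, or without it, with NADPH then added at start. Reaction started with ethoxyresorufin (final 5 µM). Resorufin formation followed 6 min at 37 °C.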

[2] = target: T2, Aryl hydrocarbon receptor (Homo sapiens, UniProt P35869); assay: Activation of human AhR expressed in Saccharomyces cerevisiae MYA-3637 assessed as upregulation of […] at >10^-7 M by LacZ reporter assay; assay type: ADME
T2 sequence (P35869 whole entry): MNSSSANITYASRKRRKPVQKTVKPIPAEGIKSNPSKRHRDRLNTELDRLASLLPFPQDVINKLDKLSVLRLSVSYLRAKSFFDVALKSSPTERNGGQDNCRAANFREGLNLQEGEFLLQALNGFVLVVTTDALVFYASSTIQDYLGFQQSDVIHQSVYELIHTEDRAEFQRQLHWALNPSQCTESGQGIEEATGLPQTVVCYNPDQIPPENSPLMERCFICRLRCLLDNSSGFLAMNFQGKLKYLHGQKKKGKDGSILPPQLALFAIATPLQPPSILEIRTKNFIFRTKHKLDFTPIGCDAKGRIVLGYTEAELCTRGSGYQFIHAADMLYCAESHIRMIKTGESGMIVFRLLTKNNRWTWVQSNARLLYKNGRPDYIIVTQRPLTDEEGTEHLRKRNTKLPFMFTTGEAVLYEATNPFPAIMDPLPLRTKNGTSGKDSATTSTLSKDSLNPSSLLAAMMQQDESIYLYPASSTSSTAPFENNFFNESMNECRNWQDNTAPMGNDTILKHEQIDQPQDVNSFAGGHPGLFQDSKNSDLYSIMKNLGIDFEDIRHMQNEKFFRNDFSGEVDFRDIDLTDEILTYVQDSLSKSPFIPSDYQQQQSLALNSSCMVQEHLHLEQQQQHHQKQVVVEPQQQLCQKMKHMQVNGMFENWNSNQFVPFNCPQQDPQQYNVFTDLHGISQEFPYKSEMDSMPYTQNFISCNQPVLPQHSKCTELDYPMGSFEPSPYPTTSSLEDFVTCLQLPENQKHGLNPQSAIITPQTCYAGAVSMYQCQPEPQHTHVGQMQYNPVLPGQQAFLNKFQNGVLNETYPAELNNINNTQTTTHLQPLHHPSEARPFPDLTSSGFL
Procedure, shortened: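 Yeast MYA-3637 carrying integrated human AhR (GAL promoter) and a lacZ reporter, grown on synthetic minimal medium without tryptophan, with galactose as carbon source. Compounds in DMSO were added to overnight culture in quadruplicate. Next day A600 was read, then lysis buffer (0.2% sarcosyl, 1 mM DTT, 0.4 mg/mL ONPG) was added. A405/A600 ratio was taken. βNF 10^-8 M served as positive control. At least three repeats.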

[3] = target: T3, CYP1A2 (Homo sapiens, UniProt P05177); assay: Inhibition of human microsomal CYP1A2-dependent methoxyresorufin-O-demethylase activity at 10 nM preincubated for 5 mins followed by NADPH regenerating solution and substrate addition measured over 6 mins by spectrofluorimetric analysis relative to control; conditions: human microsomal CYP1A2, probe methoxyresorufin (O-demethylation)
T3 sequence (P05177 whole entry): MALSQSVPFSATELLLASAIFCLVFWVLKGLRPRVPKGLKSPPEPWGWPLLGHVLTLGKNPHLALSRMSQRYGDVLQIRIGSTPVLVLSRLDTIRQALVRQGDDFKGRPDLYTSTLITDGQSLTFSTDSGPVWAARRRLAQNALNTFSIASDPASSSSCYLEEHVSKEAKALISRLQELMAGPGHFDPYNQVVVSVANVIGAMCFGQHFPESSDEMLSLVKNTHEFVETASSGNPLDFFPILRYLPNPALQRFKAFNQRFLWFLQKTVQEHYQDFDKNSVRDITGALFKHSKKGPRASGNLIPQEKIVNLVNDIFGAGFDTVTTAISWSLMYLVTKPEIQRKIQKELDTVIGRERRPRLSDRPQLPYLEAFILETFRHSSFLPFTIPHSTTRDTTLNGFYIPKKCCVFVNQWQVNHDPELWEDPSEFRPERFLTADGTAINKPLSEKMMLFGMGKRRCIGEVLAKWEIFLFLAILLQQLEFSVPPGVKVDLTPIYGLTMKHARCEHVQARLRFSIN

[4] = organism: Homo sapiens; assay: Selectivity ratio of Ki for human microsomal CYP1B1 to Ki for human microsomal CYP1A2
Procedure, shortened: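 Microsomal P450 (final 5 nM) in 0.1 M potassium phosphate pH 7.6 with MgCl2 at 37 °C. Substrate final 5 µM: ethoxyresorufin for 1A1/1B1, methoxyresorufin for 1A2. […] Ki was taken as the x-intercept of Dixon plots (1/v0 vs [I]). Mean ± SD of three independent experiments. Selectivity ratios are ratios of these Ki.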

[5] = target: T4, Cytochrome P450 1A2 (Homo sapiens, UniProt P05177); assay: Inhibition of human microsomal CYP1A2-dependent methoxyresorufin-O-demethylase activity at 10 nM measured over 6 mins by spectrofluorimetric analysis in absence of NADPH regenerating solution; conditions: 0.1 h, 0.01 µM
T4 sequence (P05177 whole entry): T3 sequence (P05177 whole entry)

[6] = target: T4, Cytochrome P450 1A2; assay: Inhibition of human microsomal CYP1A2-dependent methoxyresorufin-O-demethylase activity by spectrofluorimetric analysis in presence of NADPH regenerating solution
Procedure, shortened: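 Microsomal P450 (final 5 nM) in 0.1 M potassium phosphate pH 7.6 with MgCl2 at 37 °C. Substrate final 5 µM: ethoxyresorufin for 1A1/1B1, methoxyresorufin for 1A2. Ki was taken as the x-intercept of Dixon plots (1/v0 vs [I]). Mean ± SD of three independent experiments. Selectivity ratios are ratios of these Ki.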

## Cc1cc2c(ccc3c(=O)cc(-c4ccccc4)oc32)o1
[1]
  inhibition (INH): Not Active
[2]
  Activity: Active
[3]
  inhibition at 0.1 h, 0.01 µM: > 90%
[4]
  Ratio Ki: 6
[5]
  inhibition (INH): Active
[6]
  Ki: 30 nM
